Measurements published in ChEMBL document CHEMBL1153616, “Synthesis and antiviral activity of new pyrazole and thiazole derivatives” (Eur J Med Chem, 2009).
Converted amounts (≈) assume the structure as drawn.

Columns and labels:
[1] = test system: Coxsackievirus B4; test: Antiviral activity against Coxsackievirus B4 infected in african green monkey Vero cells assessed as inhibition of virus-induced cytopathicity after 3 days; type: functional, organism-based; conditions: Enterovirus B, 72 h
Method in brief: (§1)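 Confluent cell monolayers infected with 100 CCID50 virus; after 2 h adsorption at 37 °C, virus removed and serial compound dilutions added (DMSO stocks 10 mg/ml). Incubated 37 °C for 3 days until complete CPE in untreated virus control. EC50 = concentration protecting 50% of infected cells from viral cytopathogenicity; ">" marks highest concentration tested.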

[2] = test system: Human alphaherpesvirus 2; test: Antiviral activity against HSV2 G infected in human HEL cells assessed as inhibition of virus-induced cytopathicity after 3 days; type: functional, organism-based; conditions: Human alphaherpesvirus 2, strain G, 72 h; method in brief: as §1
[3] = test system: Respiratory syncytial virus; test: Antiviral activity against RSV infected in human HeLa cells assessed as inhibition of virus-induced cytopathicity after 3 days; type: functional, organism-based; conditions: 72 h; method in brief: as §1
[4] = test system: Human alphaherpesvirus 1; test: Antiviral activity against HSV1 KOS infected in human HEL cells assessed as inhibition of virus-induced cytopathicity after 3 days; type: functional, organism-based; conditions: Human alphaherpesvirus 1, KOS, 72 h
[5] = test system: Mammalian orthoreovirus 1; test: Antiviral activity against Reovirus 1 infected in african green monkey Vero cells assessed as inhibition of virus-induced cytopathicity after 3 days; type: functional, organism-based; conditions: Mammalian orthoreovirus 1, Vero, 72 h; method in brief: as §1
[6] = test system: Human respirovirus 3; test: Antiviral activity against Parainfluenza virus type 3 infected in african green monkey Vero cells assessed as inhibition of virus-induced cytopathicity after 3 days; type: functional, organism-based; conditions: Human respirovirus 3, Vero, 72 h; method in brief: as §1
[7] = test system: Vesicular stomatitis virus; test: Antiviral activity against Vesicular stomatitis virus infected in human HEL cells assessed as inhibition of virus-induced cytopathicity after 3 days; type: functional, organism-based; conditions: 72 h
[8] = Cytotoxicity against african green monkey Vero cells assessed as minimum cytotoxic concentration required to cause microscopically detectable alteration in normal cell morphology; type: cell-based; conditions: chlorocebus sabaeus
Method in brief: (§2)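 Run in parallel with antiviral assays on uninfected cell cultures; test compounds from 10 mg/ml DMSO stocks in serial dilution. Value is minimum cytotoxic concentration (MCC) producing microscopically detectable alteration of normal cell morphology.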

[9] = test system: Punta Toro virus; test: Antiviral activity against Punta Toro virus infected in african green monkey Vero cells assessed as inhibition of virus-induced cytopathicity after 3 days; type: functional, organism-based; conditions: 72 h
Method in brief: (§3)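 Confluent cell monolayers infected with 100 CCID50 virus; after 2 h adsorption at 37 °C, virus removed and serial compound dilutions added (DMSO stocks 10 mg/ml). Incubated 37 °C for 3 days until complete CPE in untreated virus control.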

[10] = Cytotoxicity against human HeLa cells assessed as minimum cytotoxic concentration required to cause microscopically detectable alteration in normal cell morphology; type: cell-based; method in brief: as §2
[11] = test system: Vaccinia virus; test: Antiviral activity against Vaccinia virus infected in human HEL cells assessed as inhibition of virus-induced cytopathicity after 3 days; type: functional, organism-based; conditions: Orthopoxvirus vaccinia, 72 h
[12] = test system: Vesicular stomatitis virus; test: Antiviral activity against Vesicular stomatitis virus infected in human HeLa cells assessed as inhibition of virus-induced cytopathicity after 3 days; type: functional, organism-based; conditions: 72 h
[13] = test system: Sindbis virus; test: Antiviral activity against Sindbis virus infected in african green monkey Vero cells assessed as inhibition of virus-induced cytopathicity after 3 days postinfection; type: functional, organism-based; conditions: 72 h; method in brief: as §1
[14] = test system: Coxsackievirus B4; test: Antiviral activity against Coxsackievirus B4 infected in human HeLa cells assessed as inhibition of virus-induced cytopathicity after 3 days; type: functional, organism-based; conditions: Enterovirus B, 72 h; method in brief: as §3
[15] = Cytotoxicity against HEL cells assessed as minimum cytotoxic concentration required to cause microscopically detectable alteration in normal cell morphology; type: cell-based; conditions: human; method in brief: as §2
[16] = test system: Human alphaherpesvirus 1; test: Antiviral activity against thymidine kinase-deficient ACV-resistant HSV1 KOS infected in human HEL cells assessed as inhibition of virus-induced cytopathicity after 3 days; type: functional, organism-based; conditions: Human alphaherpesvirus 1, KOS, 72 h

Row | SMILES | EC50 [1] [µg/mL] | EC50 [2] [µg/mL] | EC50 [3] [µg/mL] | EC50 [4] [µg/mL] | EC50 [5] [µg/mL] | EC50 [6] [µg/mL] | EC50 [7] [µg/mL] | MCC [8] [µg/mL] | EC50 [9] [µg/mL] | MCC [10] [µg/mL] | EC50 [11] [µg/mL] | EC50 [12] [µg/mL] | EC50 [13] [µg/mL] | EC50 [14] [µg/mL] | MCC [15] [µg/mL] | EC50 [16] [µg/mL]
1 | O=C1CSC(N2N=C(c3ccccc3)CC2c2ccc(OCc3ccccc3)cc2)=N1 (stereo unspecified) | > 20 | > 20 | > 20 | > 20 | > 20 | > 20 | > 20 | 100 | > 20 | 100 | > 20 | > 20 | > 20 | > 20 | 100 | > 20
2 | Clc1ccc(-c2csc(N3N=C(c4ccccc4)CC3c3ccc(OCc4ccccc4)cc3)n2)cc1 (stereo unspecified) | > 20 | > 20 | > 20 | > 20 | > 20 | > 20 | > 20 | 100 | > 20 | 100 | > 20 | > 20 | > 20 | > 20 | 100 | > 20
3 | Nc1ccn(C[C@@H](CO)OCP(=O)(O)O)c(=O)n1.O.O [CIDOFOVIR] | – | 5 | – | 3 | – | – | > 250 | – | – | – | 10 | – | – | – | > 250 | 5
4 | Cc1ccc(C2=NN(c3nc(-c4ccc(Cl)cc4)cs3)C(c3ccc(OCc4ccccc4)cc3)C2)cc1 (stereo unspecified) | > 20 | > 20 | > 20 | > 20 | > 20 | > 20 | > 20 | 100 | > 20 | 100 | > 20 | > 20 | > 20 | > 20 | 100 | > 20
5 | NC(=S)N1N=C(c2ccccc2)CC1c1ccc(OCc2ccccc2)cc1 (stereo unspecified) | > 20 | > 20 | > 20 | > 20 | > 20 | > 20 | > 20 | 100 | > 20 | ≥ 20 | > 20 | > 20 | > 20 | > 20 | 100 | > 20
6 | NC(=S)N1N=C(c2ccc(Br)cc2)CC1c1ccc(OCc2ccccc2)cc1 (stereo unspecified) | > 20 | > 20 | > 20 | > 20 | > 20 | > 20 | > 20 | 100 | > 20 | 100 | > 20 | > 20 | > 20 | > 20 | 100 | > 20
7 | Nc1nc2c(ncn2COC(CO)CO)c(=O)[nH]1 [GANCICLOVIR] | – | 0.08 (≈ 0.313 µM) | – | 0.08 (≈ 0.313 µM) | – | – | > 100 | – | – | – | > 100 | – | – | – | > 100 | 6 (≈ 23.5 µM)
8 | CC(=O)N1N=C(c2ccccc2)CC1c1ccc(OCc2ccccc2)cc1 (stereo unspecified) | > 20 | > 20 | > 100 | > 20 | > 20 | > 20 | > 20 | 100 | > 20 | > 100 | > 20 | > 100 | > 20 | > 100 | 100 | > 20
9 | Cc1ccc(C2=NN(c3nc(-c4ccc(C)cc4)cs3)C(c3ccc(OCc4ccccc4)cc3)C2)cc1 (stereo unspecified) | > 100 | > 20 | > 100 | > 20 | > 100 | > 100 | > 20 | > 100 | > 100 | > 100 | > 20 | > 100 | > 100 | > 100 | 100 | > 20
10 | O=C1CSC(N2N=C(c3ccc(Cl)cc3)CC2c2ccc(OCc3ccccc3)cc2)=N1 (stereo unspecified) | > 20 | > 20 | > 20 | > 20 | > 20 | > 20 | > 20 | 100 | > 20 | 100 | > 20 | > 20 | > 20 | > 20 | 100 | > 20
11 | O=c1[nH]c(=O)n([C@H]2C[C@H](O)[C@@H](CO)O2)cc1/C=C/Br [BRIVUDINE] | – | 126 (≈ 378 µM) | – | 0.08 (≈ 0.24 µM) | – | – | > 250 | – | – | – | 10 (≈ 30 µM) | – | – | – | > 250 | > 250
12 | Nc1ncnc2c1ncn2C[C@H](O)CO [(S)-DHPA] | > 250 | – | > 250 | – | > 250 | > 250 | – | > 250 | > 250 | > 250 | – | > 250 | > 250 | > 250 | – | –
13 | Cc1ccc(-c2csc(N3N=C(c4ccc(Br)cc4)CC3c3ccc(OCc4ccccc4)cc3)n2)cc1 (stereo unspecified) | > 20 | > 20 | > 100 | > 20 | > 20 | > 20 | > 20 | 100 | > 20 | > 100 | > 20 | > 100 | > 20 | > 100 | 100 | > 20
14 | Cc1ccc(-c2csc(N3N=C(c4ccccc4)CC3c3ccc(OCc4ccccc4)cc3)n2)cc1 (stereo unspecified) | > 20 | > 100 | > 100 | > 100 | > 20 | > 20 | > 100 | 100 | > 20 | > 100 | > 100 | > 100 | > 20 | > 100 | > 100 | > 100
15 | NC(=O)c1ncn([C@@H]2O[C@H](CO)[C@@H](O)[C@H]2O)n1 [RIBAVIRIN] | > 250 | > 250 | 10 (≈ 40.9 µM) | > 250 | > 250 | 45 (≈ 184 µM) | > 250 | > 250 | – | > 250 | 146 (≈ 598 µM) | 29 (≈ 119 µM) | > 250 | – | > 250 | > 250
16 | CC(=O)N1N=C(c2ccc(Br)cc2)CC1c1ccc(OCc2ccccc2)cc1 (stereo unspecified) | > 20 | > 20 | > 20 | > 20 | > 20 | > 20 | > 20 | 100 | > 20 | 100 | > 20 | > 20 | > 20 | > 20 | 100 | > 20
17 | O=C1CSC(N2N=C(c3ccc(Br)cc3)CC2c2ccc(OCc3ccccc3)cc2)=N1 (stereo unspecified) | > 20 | > 20 | > 100 | > 20 | > 20 | > 20 | > 20 | 100 | > 20 | > 100 | > 20 | > 100 | > 20 | > 100 | 100 | > 20
18 | Cc1ccc(-c2csc(N3N=C(c4ccc(Cl)cc4)CC3c3ccc(OCc4ccccc4)cc3)n2)cc1 (stereo unspecified) | > 20 | > 20 | > 100 | > 20 | > 20 | > 20 | > 20 | 100 | > 20 | > 100 | > 20 | > 100 | > 20 | > 100 | 100 | > 20
19 | NC(=S)N1N=C(c2ccc(Cl)cc2)CC1c1ccc(OCc2ccccc2)cc1 (stereo unspecified) | > 100 | > 100 | > 100 | > 100 | > 100 | > 100 | > 100 | > 100 | > 100 | > 100 | > 100 | > 100 | > 100 | > 100 | > 100 | > 100
